system: HeLa; assay: Cytotoxicity against human HeLa cells after 72 hrs by alamar blue assay; type: cell-based; settings: not given
How it was run: (§1)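 HeLa cells were seeded at 5k per well. Compounds were tested as a 9-point threefold dilution series, with triplicate readings at 0 and 72 h. At each time point Alamar Blue was added for 3 h at 37 °C and fluorescence was read. Relative growth was compared to a DMSO control well for each compound.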

SMILES | IC50 [nM]
Cc1ccc2c(c1)NC(c1ccccc1C(F)(F)F)C1=C(CC3(CCCC3)CC1=O)N2 (single isomer, unassigned; (+)) | > 50000

target: T1, Neuromedin-B receptor (Homo sapiens, UniProt P28336); assay: Antagonist activity at human neuromedin B receptor transfected in HEK293 cells assessed as inhibition of 1 nM neuromedin B-induced myo-[3H]inositol phosphate accumulation after 60 mins by scintillation proximity assay; type: functional, cell-based; settings: not given
T1 sequence (P28336 whole entry): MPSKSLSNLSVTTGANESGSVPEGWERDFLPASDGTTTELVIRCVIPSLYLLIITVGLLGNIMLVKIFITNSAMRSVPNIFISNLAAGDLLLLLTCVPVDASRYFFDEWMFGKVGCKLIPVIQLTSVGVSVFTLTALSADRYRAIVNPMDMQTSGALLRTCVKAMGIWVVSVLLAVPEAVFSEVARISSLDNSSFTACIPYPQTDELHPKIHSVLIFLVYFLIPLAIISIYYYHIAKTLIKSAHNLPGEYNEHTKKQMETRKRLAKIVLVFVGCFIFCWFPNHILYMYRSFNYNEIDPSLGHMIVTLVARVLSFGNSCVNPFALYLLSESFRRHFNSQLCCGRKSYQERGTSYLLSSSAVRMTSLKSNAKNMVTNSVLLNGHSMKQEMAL
How it was run: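 hNMBR-transfected HEK293 cells (2.5 × 10⁴ per well) were labelled overnight at 37 °C with myo-[³H]inositol in inositol-free DMEM with 25 mM Hepes and 10% dialyzed FBS. Compounds were added in inositol-free DMEM with 0.3% BSA and 10 mM LiCl for 60 min at 37 °C. Cells were lysed in 20 mM formic acid (2 h, 4 °C), and inositol phosphates were captured on RNA-binding SPA beads for 30 min.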

SMILES | IC50 [nM]
Cc1ccc2c(c1)NC(c1ccccc1C(F)(F)F)C1=C(CC3(CCCC3)CC1=O)N2 (single isomer, unassigned; (+)) | 580
Cc1ccc2c(c1)NC(c1c(F)cccc1Cl)C1=C(CC(C)(C)CC1=O)N2 (configuration not stated) | 5500

target: T1, Neuromedin-B receptor; assay: Displacement of [125I]-(D-Tyr0)NMB from human neuromedin B receptor transfected in HEK293 cells; type: cell-based; settings: not given
How it was run: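 Whole-cell competition binding used 1 × 10⁶ HEK293 cells stably transfected with hNMBR, with 150 pM ¹²⁵I-[D-Tyr0]NMB (2200 Ci/mmol), in DMEM for 1 h at room temperature. Bound ligand was separated by filtration and total bound counts were measured. Day-to-day standard error was <30%; well-to-well variability was <10%.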

SMILES | IC50 [nM]
Cc1ccc2c(c1)NC(c1c(F)cccc1Cl)C1=C(CCC1=O)N2 (configuration not stated) | 10000
Cc1ccc2c(c1)NC(c1c(F)cccc1C(F)(F)F)C1=C(CC3(CCCC3)CC1=O)N2 (configuration not stated) | 540
CC1(C)CC(=O)C2=C(C1)Nc1ccc(O)cc1NC2c1c(F)cccc1Cl (configuration not stated) | 10000
CC1(C)CC(=O)C2=C(C1)Nc1ccc(C(=O)O)cc1NC2c1c(F)cccc1Cl (configuration not stated) | 10000
Cc1ccc2c(c1)NC(c1c(F)cccc1Cl)C1=C(CC(C)CC1=O)N2 (configuration not stated) | 450
CCN1c2cc(C)ccc2NC2=C(C(=O)CC(C)(C)C2)C1c1c(F)cccc1Cl (configuration not stated) | 180
COc1ccc2c(c1)NC(c1c(F)cccc1Cl)C1=C(CC(C)(C)CC1=O)N2 (configuration not stated) | 2200
COc1ccc(C2CC(=O)C3=C(C2)Nc2ccc(C)cc2NC3c2c(F)cccc2Cl)cc1 (configuration not stated) | 2000
Cc1ccc2c(c1)NC(c1c(F)cccc1Cl)C1=C(CC(C(C)C)CC1=O)N2 (configuration not stated) | 810
Cc1ccc2c(c1)NC(c1ccccc1C(F)(F)F)C1=C(CC(C)(C)CC1=O)N2 (configuration not stated) | 250
Cc1ccc2c(c1)N(C)C(c1c(F)cccc1Cl)C1=C(CC(C)(C)CC1=O)N2 (configuration not stated) | 170
Cc1ccc2c(c1)NC(c1ccccc1F)C1=C(CC(C)(C)CC1=O)N2 (configuration not stated) | 1300
Cc1ccc2c(c1)NC(c1c(F)cccc1Cl)C1=C(CC3(CCCC3)CC1=O)N2 (configuration not stated) | 280
CSc1ccccc1C1Nc2cc(C)ccc2NC2=C1C(=O)CC1(CCCC1)C2 (configuration not stated) | 250
CC1(C)CC(=O)C2=C(C1)Nc1ccc(C(N)=O)cc1NC2c1c(F)cccc1Cl (configuration not stated) | 10000
CC1(C)CC(=O)C2=C(C1)Nc1ccc(Cl)cc1NC2c1c(F)cccc1Cl (configuration not stated) | 860
Cc1ccc2c(c1)NC(c1ccccc1C(F)(F)F)C1=C(CC3(CCCC3)CC1=O)N2 (single isomer, unassigned; (+)) | 30
Cc1ccc2c(c1)NC(c1ccccc1C(F)(F)F)C1=C(CC3(CCCC3)CC1=O)N2 (stereo in doubt; 30) | 96

SMILES | IC50 [nM]
Cc1ccc2c(c1)NC(c1c(F)cccc1Cl)C1=C(CC(c3ccco3)CC1=O)N2 (configuration not stated) | 3000
Cc1ccc2c(c1)NC(c1ccccc1)C1=C(CC(C)(C)CC1=O)N2 (configuration not stated) | 6900
CC1(C)CC(=O)C2=C(C1)Nc1ccc(OC(F)(F)F)cc1NC2c1c(F)cccc1Cl (configuration not stated) | 1300
CC1(C)CC(=O)C2=C(C1)Nc1ccc(C(F)(F)F)cc1NC2c1c(F)cccc1Cl (configuration not stated) | 370
COc1ccccc1C1Nc2cc(C)ccc2NC2=C1C(=O)CC(C)(C)C2 (configuration not stated) | 1100
CSc1ccccc1C1Nc2cc(C)ccc2NC2=C1C(=O)CC(C)(C)C2 (configuration not stated) | 200
Cc1ccc2c(c1)NC(c1c(F)cccc1Cl)C1=C(CC(c3ccc(N(C)C)cc3)CC1=O)N2 (configuration not stated) | 5400
Cc1ccc2c(c1)NC(c1ccccc1[N+](=O)[O-])C1=C(CC(C)(C)CC1=O)N2 (configuration not stated) | 550
Cc1ccc2c(c1)NC(c1c(F)cccc1Cl)C1=C(CC(C)(C)CC1=O)N2 (configuration not stated) | 300
Cc1ccc2c(c1)NC(c1ccccc1C(F)(F)F)C1=C(CC3(CCCC3)CC1=O)N2 (single isomer, unassigned; (-)) | > 10000
Cc1ccc2c(c1)NC(c1ccccc1SC(F)(F)F)C1=C(CC3(CCCC3)CC1=O)N2 (configuration not stated) | 640
Cc1ccc2c(c1)NC(c1ccccc1Cl)C1=C(CC(C)(C)CC1=O)N2 (configuration not stated) | 280
CCCCN1c2cc(C)ccc2NC2=C(C(=O)CC(C)(C)C2)C1c1c(F)cccc1Cl (configuration not stated) | 150
Cc1ccc2c(c1)NC(c1ccccc1Cl)C1=C(CC3(CCCC3)CC1=O)N2 (configuration not stated) | 240
Cc1ccc2c(c1)NC(c1c(F)cccc1Cl)C1=C(CC(C)(C)CC1=O)N2C (configuration not stated) | 10000
Cc1ccc2c(c1)NC(c1c(F)cccc1F)C1=C(CC(C)(C)CC1=O)N2 (configuration not stated) | 2500
Cc1ccc2c(c1)NC(c1c(F)cccc1Cl)C1=C(CCCC1=O)N2 (configuration not stated) | 1400
CC1(C)CC(=O)C2=C(C1)Nc1ccc(C#N)cc1NC2c1c(F)cccc1Cl (configuration not stated) | 1300

system: HeLa; assay: Cytotoxicity against human HeLa cells up to 30 uM after 72 hrs by alamar blue assay; type: cell-based; settings: not given; how it was run: as §1

SMILES | Activity
Cc1ccc2c(c1)NC(c1ccccc1C(F)(F)F)C1=C(CC3(CCCC3)CC1=O)N2 (single isomer, unassigned; (+)) | Non-toxic

target: Gastrin-releasing peptide receptor (Homo sapiens, UniProt P30550); assay: Inhibition gastrin-releasing peptide receptor; settings: not given
Sequence (P30550 whole entry): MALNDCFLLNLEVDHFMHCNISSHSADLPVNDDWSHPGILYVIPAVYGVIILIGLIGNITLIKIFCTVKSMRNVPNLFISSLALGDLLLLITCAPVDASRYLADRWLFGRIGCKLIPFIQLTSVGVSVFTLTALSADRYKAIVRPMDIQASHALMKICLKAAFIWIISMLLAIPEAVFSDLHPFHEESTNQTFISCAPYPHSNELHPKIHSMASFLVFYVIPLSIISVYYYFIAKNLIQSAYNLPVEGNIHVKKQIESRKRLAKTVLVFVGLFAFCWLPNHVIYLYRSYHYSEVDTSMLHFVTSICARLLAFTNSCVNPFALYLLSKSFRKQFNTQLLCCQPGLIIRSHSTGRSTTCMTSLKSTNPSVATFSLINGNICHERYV

SMILES | IC50 [nM]
Cc1ccc2c(c1)NC(c1c(F)cccc1Cl)C1=C(CC(C)(C)CC1=O)N2 (configuration not stated) | > 10000

system: HEK293; assay: Cytotoxicity against HEK293 cells up to 30 uM after 72 hrs by alamar blue assay; type: cell-based; settings: human, hek293, 72 h

SMILES | Activity
Cc1ccc2c(c1)NC(c1ccccc1C(F)(F)F)C1=C(CC3(CCCC3)CC1=O)N2 (single isomer, unassigned; (+)) | Non-toxic
